Reference: ChEMBL document CHEMBL4033784, “Discovery of 1,5-Diphenylpyrazole-3-Carboxamide Derivatives as Potent, Reversible, and Selective Monoacylglycerol Lipase (MAGL) Inhibitors” (J Med Chem, 2018)
Active and inactive are the calls of the source.

Experiments:
[1] = biological target: T1, Fatty-acid amide hydrolase 1 (Homo sapiens) (UniProt O00519); assay: Inhibition of recombinant human FAAH using AMC arachidonoylamide as substrate at 10 uM after 30 mins by fluorescence assay relative to control
T1 sequence (whole entry): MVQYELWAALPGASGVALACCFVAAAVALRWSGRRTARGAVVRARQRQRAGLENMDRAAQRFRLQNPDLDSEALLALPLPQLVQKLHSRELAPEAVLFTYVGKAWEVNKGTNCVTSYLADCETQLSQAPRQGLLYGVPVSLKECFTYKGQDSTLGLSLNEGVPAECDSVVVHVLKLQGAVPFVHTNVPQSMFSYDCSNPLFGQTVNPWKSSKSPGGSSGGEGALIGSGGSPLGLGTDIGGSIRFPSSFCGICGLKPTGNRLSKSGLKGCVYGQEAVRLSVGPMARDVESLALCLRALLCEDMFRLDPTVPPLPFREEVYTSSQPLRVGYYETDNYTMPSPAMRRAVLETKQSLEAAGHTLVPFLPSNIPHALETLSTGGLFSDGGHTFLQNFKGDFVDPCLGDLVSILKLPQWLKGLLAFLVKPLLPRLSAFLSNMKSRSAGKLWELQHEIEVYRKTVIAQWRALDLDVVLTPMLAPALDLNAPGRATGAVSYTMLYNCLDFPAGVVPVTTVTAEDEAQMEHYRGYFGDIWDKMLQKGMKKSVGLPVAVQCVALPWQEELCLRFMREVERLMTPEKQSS
Method in brief: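 Human recombinant FAAH (0.9 µg/well) in 125 mM Tris pH 9.0 with 1 mM EDTA and 0.1 mg/ml BSA at room temperature. Substrate was AMC arachidonoylamide, final 10 µM. Compound range 200–0.0128 µM. Fluorescence (ex 340/em 460 nm) read after 30 min with no-enzyme blanks subtracted. IC50 from sigmoidal dose-response fit.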

[2] = biological target: Cannabinoid receptor 2 (Homo sapiens) (UniProt P34972); assay: Displacement of [3H]CP55,940 from human CB2 receptor expressed in CHOK1 cell membranes at 10 uM after 90 mins relative to control
Cannabinoid receptor 2 (Homo sapiens), sequence (P34972 whole entry): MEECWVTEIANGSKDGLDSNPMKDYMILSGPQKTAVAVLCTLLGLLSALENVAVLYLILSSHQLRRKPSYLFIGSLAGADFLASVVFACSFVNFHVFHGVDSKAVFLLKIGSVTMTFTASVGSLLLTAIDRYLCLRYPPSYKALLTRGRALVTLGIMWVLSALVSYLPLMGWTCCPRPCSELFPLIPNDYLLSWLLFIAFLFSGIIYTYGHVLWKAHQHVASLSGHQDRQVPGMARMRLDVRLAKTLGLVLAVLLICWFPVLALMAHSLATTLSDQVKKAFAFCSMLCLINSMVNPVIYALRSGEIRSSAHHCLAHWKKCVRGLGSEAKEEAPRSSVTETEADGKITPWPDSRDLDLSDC
Method in brief: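 Membranes expressing hCB1 or hCB2 were incubated in 50 mM Tris-HCl, 2.5 mM EDTA, 5 mM MgCl2 with fatty-acid-free BSA, pH 7.4. Incubation with compound and 0.5 nM [3H]CP55,940 for 90 min at 30 °C. Nonspecific binding defined with 10 µM […]. Samples were filtered on GF/B, washed twelve times with ice-cold buffer, and radioactivity counted.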

Mus musculus [3] = assay: Antinociceptive activity in po dosed oxaliplatin-induced neuropathic pain 4r5CD-1 albino mouse model assessed as pain relief treated on day 15 post oxaliplatin treatment by cold plate test; type: functional, organism-based
Method in brief: (§1)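 Male CD-1 mice (22–25 g) received oxaliplatin 2.4 mg/kg i.p. in 5% glucose on days 1-2, 5-9, 12-14. On day 15 a single p.o. dose (10 or 30 mg/kg) suspended in CMC was given. Cold plate at 4 °C ± 1 °C, 60 s cut-off, latency to first paw lick or lift timed after dosing. 10 mice per group over 2 sets, mean ± S.E.M., one-way ANOVA with Bonferroni.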

Mus musculus [4] = assay: Antinociceptive activity in oxaliplatin-induced neuropathic pain 4r5CD-1 albino mouse model assessed as reduction in licking latency at 10 mg/kg, po treated on day 15 post oxaliplatin treatment measure at 30 mins post dose by cold plate test; type: functional, organism-based; method in brief: as §1
Mus musculus [5] = assay: Antinociceptive activity in oxaliplatin-induced neuropathic pain 4r5CD-1 albino mouse model assessed as reduction in licking latency at 30 mg/kg, po treated on day 15 post oxaliplatin treatment measure at 30 to 45 mins post dose by cold plate test; type: functional, organism-based; method in brief: as §1
Mus musculus [6] = assay: Antinociceptive activity in oxaliplatin-induced neuropathic pain 4r5CD-1 albino mouse model assessed as reduction in cold allodynia at 30 mg/kg, po cotreated with oxaliplatin on day 1 to 14 measured on day 7 and 15 by cold plate test; type: functional, organism-based
Method in brief: (§2)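 Male CD-1 mice (22–25 g) given oxaliplatin 2.4 mg/kg i.p. in 5% glucose on days 1-2, 5-9, 12-14. Compound suspended in CMC, 30 mg/kg p.o., given on the same schedule. Cold plate held at 4 °C ± 1 °C, 60 s cut-off. Latency to first hind-paw lifting or licking recorded on days 7 and 15, 24 h after the last dose. 10 mice per group over 2 sets, mean ± S.E.M.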

Mus musculus [7] = assay: Antinociceptive activity in oxaliplatin-induced 4r5CD-1 albino mouse assessed as […] pain relief at 30 mg/kg, po cotreated with oxaliplatin on day 1 to 14 measured up to 24 hrs post last on day 15 by cold plate test; type: functional, organism-based; method in brief: as §2
Mus musculus [8] = assay: Effect on 2-AG level in brain of oxaliplatin-induced neuropathic pain 4r5CD-1 albino mouse model at 30 mg/kg, po measured at 1 hr post last dose on day 15 by LC-MS/MS analysis; type: functional, organism-based
Method in brief: (§3)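 Mice received oxaliplatin 2.4 mg/kg i.p. plus compound 30 mg/kg p.o. or vehicle for 14 days. On day 15 they were decapitated 1 h after the last dose. Brain and spinal cord were washed in PBS and snap-frozen. 2-AG was quantified by LC-MS/MS.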

Mus musculus [9] = assay: Effect on 2-AG level in spinal cord of oxaliplatin-induced neuropathic pain 4r5CD-1 albino mouse model at 30 mg/kg, po measured at 1 hr post last dose on day 15 by LC-MS/MS analysis; type: functional, organism-based; method in brief: as §3
[10] = biological target: T2, Monoglyceride lipase (Homo sapiens) (UniProt Q99685); conditions: 20 uM
T2 sequence (whole entry): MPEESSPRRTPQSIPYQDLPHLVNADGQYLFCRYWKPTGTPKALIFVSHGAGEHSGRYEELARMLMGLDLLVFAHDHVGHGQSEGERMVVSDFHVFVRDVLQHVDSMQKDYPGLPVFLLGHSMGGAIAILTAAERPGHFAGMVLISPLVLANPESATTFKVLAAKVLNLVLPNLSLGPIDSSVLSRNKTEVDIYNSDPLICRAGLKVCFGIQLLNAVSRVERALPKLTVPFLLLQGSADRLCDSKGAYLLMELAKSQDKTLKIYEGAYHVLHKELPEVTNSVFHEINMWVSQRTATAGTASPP

[11] = biological target: T2, Monoglyceride lipase (Homo sapiens); conditions: 20 uM; remark: listed apart in the source

With Cc1cccc(Cn2nc(C(=O)N3CCC(Cc4ccccc4)CC3)cc2-c2ccc(O)cc2)c1 the inhibition [1] was 7%, the inhibition [2] was 35% and the Activity (Mus musculus [3]) was “Dose-dependent effect”. The Activity (Mus musculus [4]) was “Active”, the Activity (Mus musculus [5]) was “Active” and the Activity (Mus musculus [6]) was “Active”. For the same compound, the Activity (Mus musculus [7]) was “Active”, the Activity (Mus musculus [8]) was “inactive” and the Activity (Mus musculus [9]) was “inactive”. For the same compound, the inhibition [10] was “Active” and the inhibition [11] was “Active”.
